Calls of active or inactive are those of the source.
Legend:
[1] = test system: SW-620; assay: Induction of apoptosis in human SW-620 cells assessed as PARP cleavage at 0.5 uM measured after 6 hrs by western blot assay; assay type: functional, cell-based
Procedure, shortened: (§1)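 Cells exposed to 0.5 µM for 6 h. Lysates resolved by SDS-PAGE and blotted to PVDF, blocked in 5% milk/TBST, probed with primary antibodies at 1:1000, ECL detection. Apoptosis scored as the densitometric ratio of cleaved PARP band to intact PARP band; mean ± SD, n = 3.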

[2] = test system: MDA-MB-231; assay: Induction of apoptosis in human MDA-MB-231 cells assessed as PARP cleavage at 0.5 uM measured after 6 hrs by western blot assay; assay type: functional, cell-based; procedure, shortened: as §1
[3] = test system: BT-549; assay: Induction of apoptosis in human BT-549 cells assessed as PARP cleavage at 0.5 uM measured after 6 hrs by western blot assay; assay type: functional, cell-based; procedure, shortened: as §1
[4] = molecular target: T1, Nuclear receptor subfamily 4immunitygroup A member 1 (Homo sapiens, UniProt P22736); assay: Modulation of Myc-Nur77 (unknown origin) transfected in human HEK293T cells assessed as induction of Myc-Nur77 mitochondrial targeting by measuring increase in Myc-Nur77 accumulation in mitochondria at 0.5 uM measured after 2 hrs by western blot analysis; details: filed as modulator
T1 sequence (P22736 whole entry): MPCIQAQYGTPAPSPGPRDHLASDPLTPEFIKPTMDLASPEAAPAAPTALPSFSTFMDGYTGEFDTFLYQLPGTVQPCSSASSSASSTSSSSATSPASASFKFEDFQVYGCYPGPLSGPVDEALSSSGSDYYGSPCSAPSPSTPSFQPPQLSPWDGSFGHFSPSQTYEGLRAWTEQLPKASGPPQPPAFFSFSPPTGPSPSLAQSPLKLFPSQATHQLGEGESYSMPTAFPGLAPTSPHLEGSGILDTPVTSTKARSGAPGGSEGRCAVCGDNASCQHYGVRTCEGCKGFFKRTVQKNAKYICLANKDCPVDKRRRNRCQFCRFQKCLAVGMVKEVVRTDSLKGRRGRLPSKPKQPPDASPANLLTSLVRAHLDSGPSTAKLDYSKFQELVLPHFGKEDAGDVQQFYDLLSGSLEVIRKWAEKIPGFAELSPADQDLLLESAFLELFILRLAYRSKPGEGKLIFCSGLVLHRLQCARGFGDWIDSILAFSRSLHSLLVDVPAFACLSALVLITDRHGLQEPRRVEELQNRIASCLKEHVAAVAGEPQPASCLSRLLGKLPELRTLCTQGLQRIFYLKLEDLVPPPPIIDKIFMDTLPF
Procedure, shortened: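 HEK293T cells transfected with Myc-Nur77 were exposed to 0.5 μM compound for 2 h. Cells were homogenised in sucrose Buffer D; 500 g then 5000 g spins gave a mitochondrial pellet. Whole-cell and mitochondrial fractions were western blotted for Myc-Nur77, with PARP and Tom20 as fraction-purity markers.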

[5] = test system: Mus musculus; assay: Antitumour activity against FVB/N mammary tumor MMTV-PyMT mouse model assessed as inhibition of tumour growth at 3 mg/kg, po administered daily for 14 days; assay type: functional, organism-based; details: time 14.0 day
Procedure, shortened: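 Female MMTV-PyMT transgenic mice (FVB/N background), 12 weeks old, randomized n = 6 per group; daily oral gavage 3 mg/kg for 14 days. Dosing solution: DMSO stock diluted in normal saline with 5.0% (V/V) Tween-80 to 3 mg/mL. Tumours weighed at end; mean ± SD, Student's t-test versus untreated controls.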

[6] = test system: MEF; assay: Induction of apoptosis in mouse MEF cells deficient in Bcl2 assessed as PARP cleavage at 0.5 uM measured after 6 hrs by Western blot assay; assay type: functional, cell-based
Procedure, shortened: (§2)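 Wild-type, Nur77−/− or Bcl-2−/− mouse embryonic fibroblasts grown in DMEM with 10% FBS and treated with 0.5 µM for 6 h. PARP cleavage detected by western blot, primary antibodies at 1:1000, ECL.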

[7] = molecular target: T1, Nuclear receptor subfamily 4immunitygroup A member 1; assay: Modulation of Myc-Nur77-LBD (unknown origin) transfected in human HEK293T cells assessed as induction of Myc-Nur77 mitochondrial targeting by measuring increase in Myc-Nur77 accumulation in mitochondria at 0.5 uM measured after 2 hrs by Mito-tracker dye based confocal microscopy method; details: filed as modulator
Procedure, shortened: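 HEK293T cells transfected with Myc-Nur77-LBD were given 0.5 μM compound for 2 h, stained with Mito-Tracker and immunostained. Nur77 mitochondrial localisation was visualised by confocal microscopy.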

[8] = test system: MEF; assay: Induction of apoptosis in wild type mouse MEF cells assessed as PARP cleavage at 0.5 uM measured after 6 hrs by western blot assay; assay type: functional, cell-based; procedure, shortened: as §2
[9] = test system: HCT-116; assay: Induction of apoptosis in human HCT-116 cells assessed as PARP cleavage at 0.5 uM measured after 6 hrs by western blot assay; assay type: functional, cell-based; procedure, shortened: as §1

Measured: Activity

FC(F)(F)c1ccc([C+](c2c[nH]c3ccccc23)c2c[nH]c3ccccc23)cc1
inactive: [6]
active: all other assays above

— ChEMBL document CHEMBL4819003, “Optimization of novel oxidative DIMs as Nur77 modulators of the Nur77-Bcl-2 apoptotic pathway” (Eur J Med Chem, 2021)
